Assays:
[1] = Selectivity ratio of Ki for kappa opioid receptor in guinea pig cerebrum membranes to Ki for delta opioid receptor in rat cerebrum membranes; assay type: cell membranes; details: Membrane
Mu-type opioid receptor [2] = target: Mu-type opioid receptor (Rattus norvegicus, UniProt P33535); test: Displacement of [3H]DAMGO from mu opioid receptor in rat cerebrum membranes; assay type: cell membranes, Membrane
Summary of the method: (§1)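 Rat cerebrum membranes; mu sites labelled with [³H]DAMGO and delta sites with [³H]DADLE, displaced by varying test concentrations. Nonspecific binding was defined with unlabeled levallorphan. Ki was derived from displacement data using the Cheng–Prusoff equation.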

[3] = target: Delta-type opioid receptor (Rattus norvegicus, UniProt P33533); test: Displacement of [3H]DADLE from delta opioid receptor in rat cerebrum membranes; assay type: cell membranes, Membrane; summary of the method: as §1
[4] = target: T1, Kappa-type opioid receptor (Cavia porcellus, UniProt P41144); test: Displacement of [3H]U-69,593 from kappa opioid receptor in guinea pig cerebrum membranes; assay type: cell membranes, Membrane
Summary of the method: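 Kappa binding used guinea pig cerebrum membranes labelled with [³H]U-69,593 and displaced by test compound. Nonspecific binding was taken with […] unlabeled U-69,593. Ki was obtained via Cheng–Prusoff.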

[5] = target: T2, Delta-type opioid receptor (Homo sapiens, UniProt P41143); test: Agonist activity at human recombinant delta opioid receptor expressed in human HEK293 cells by [35S]GTPgammaS binding assay; assay type: functional, cell-based
Rattus norvegicus = species on record: Rattus norvegicus; test: Selectivity ratio of Ki for mu opioid receptor in rat cerebrum membranes to Ki for delta opioid receptor in rat cerebrum membranes; assay type: cell membranes; details: Membrane; summary of the method: as §1
[6] = target: Delta-type opioid receptor (Mus musculus, UniProt P32300); test: Displacement of [3H]DPDPE from delta opioid receptor in mouse whole brain membranes without cerebellum; assay type: cell membranes, Membrane
Mu-type opioid receptor [7] = target: Mu-type opioid receptor (Mus musculus, UniProt P42866); test: Displacement of [3H]DAMGO from mu opioid receptor in mouse whole brain membranes without cerebellum; assay type: cell membranes, Membrane
[8] = target: T1, Kappa-type opioid receptor; test: Displacement of [3H]U-69,593 from kappa opioid receptor in guinea pig cerebellum membranes; assay type: cell membranes, Membrane
[9] = target: T2, Delta-type opioid receptor; test: Ratio of SNC80 EC50 to compound EC50 for human recombinant delta opioid receptor expressed in human HEK293 cells; assay type: cell-based
[10] = target: T2, Delta-type opioid receptor; test: Ratio of (-)TAN-67 EC50 to compound EC50 for human recombinant delta opioid receptor expressed in human HEK293 cells; assay type: cell-based
Summary of the method: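 [³⁵S]GTPγS binding used purchased HEK-293 membranes carrying human recombinant delta receptor. Incubation buffer was 50 mM Tris, 1 mM EDTA, 12.5 mM MgCl₂, 100 mM NaCl and 0.5% BSA. It contained GDP, 0.1 nM [³⁵S]GTPγS and graded compound concentrations. (−)-TAN-67 served as the standard delta agonist.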

Mu-type opioid receptor (Rattus norvegicus, UniProt P33535), sequence (P33535 whole entry): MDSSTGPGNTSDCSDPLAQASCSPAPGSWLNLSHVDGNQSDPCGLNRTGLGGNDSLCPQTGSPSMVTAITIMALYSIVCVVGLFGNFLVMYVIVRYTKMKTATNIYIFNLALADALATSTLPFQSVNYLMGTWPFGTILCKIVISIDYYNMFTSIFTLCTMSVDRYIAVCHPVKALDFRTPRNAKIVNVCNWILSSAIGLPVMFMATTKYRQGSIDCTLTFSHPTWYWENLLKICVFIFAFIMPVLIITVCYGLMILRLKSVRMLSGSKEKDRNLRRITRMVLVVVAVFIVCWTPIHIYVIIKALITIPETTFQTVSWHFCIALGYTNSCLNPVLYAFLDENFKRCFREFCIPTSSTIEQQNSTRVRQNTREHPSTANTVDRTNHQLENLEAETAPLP
Mu-type opioid receptor (Mus musculus, UniProt P42866), sequence (P42866 whole entry): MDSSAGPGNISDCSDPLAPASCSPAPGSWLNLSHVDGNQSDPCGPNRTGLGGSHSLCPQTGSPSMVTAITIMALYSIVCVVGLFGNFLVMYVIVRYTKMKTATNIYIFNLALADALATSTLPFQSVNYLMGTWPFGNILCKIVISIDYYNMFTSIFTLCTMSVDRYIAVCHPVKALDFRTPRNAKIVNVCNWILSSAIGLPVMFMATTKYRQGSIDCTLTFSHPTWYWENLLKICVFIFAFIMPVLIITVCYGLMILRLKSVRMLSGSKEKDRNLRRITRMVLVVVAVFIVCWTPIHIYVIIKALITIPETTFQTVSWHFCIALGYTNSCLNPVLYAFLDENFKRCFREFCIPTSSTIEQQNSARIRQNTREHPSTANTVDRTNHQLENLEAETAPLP
Delta-type opioid receptor (Mus musculus, UniProt P32300), sequence (P32300 whole entry): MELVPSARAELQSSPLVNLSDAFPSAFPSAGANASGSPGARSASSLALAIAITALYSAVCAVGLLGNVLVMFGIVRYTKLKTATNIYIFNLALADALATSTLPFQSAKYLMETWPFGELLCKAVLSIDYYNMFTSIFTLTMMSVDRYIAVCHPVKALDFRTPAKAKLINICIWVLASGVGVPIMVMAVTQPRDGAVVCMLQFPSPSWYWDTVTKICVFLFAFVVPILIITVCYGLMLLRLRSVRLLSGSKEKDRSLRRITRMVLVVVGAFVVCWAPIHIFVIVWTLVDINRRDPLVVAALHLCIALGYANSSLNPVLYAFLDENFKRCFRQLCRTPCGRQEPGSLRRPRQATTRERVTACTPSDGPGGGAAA
T2 sequence (P41143 whole entry): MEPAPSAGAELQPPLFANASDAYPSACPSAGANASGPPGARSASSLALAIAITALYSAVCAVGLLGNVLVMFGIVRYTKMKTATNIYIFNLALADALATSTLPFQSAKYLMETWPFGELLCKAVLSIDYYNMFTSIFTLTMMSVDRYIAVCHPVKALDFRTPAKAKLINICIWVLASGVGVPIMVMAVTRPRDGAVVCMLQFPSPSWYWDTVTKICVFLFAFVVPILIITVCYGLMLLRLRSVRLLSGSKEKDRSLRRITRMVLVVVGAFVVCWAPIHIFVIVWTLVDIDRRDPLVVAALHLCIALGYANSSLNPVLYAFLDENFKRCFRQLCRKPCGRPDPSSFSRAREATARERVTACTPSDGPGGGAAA
T1 sequence (P41144 whole entry): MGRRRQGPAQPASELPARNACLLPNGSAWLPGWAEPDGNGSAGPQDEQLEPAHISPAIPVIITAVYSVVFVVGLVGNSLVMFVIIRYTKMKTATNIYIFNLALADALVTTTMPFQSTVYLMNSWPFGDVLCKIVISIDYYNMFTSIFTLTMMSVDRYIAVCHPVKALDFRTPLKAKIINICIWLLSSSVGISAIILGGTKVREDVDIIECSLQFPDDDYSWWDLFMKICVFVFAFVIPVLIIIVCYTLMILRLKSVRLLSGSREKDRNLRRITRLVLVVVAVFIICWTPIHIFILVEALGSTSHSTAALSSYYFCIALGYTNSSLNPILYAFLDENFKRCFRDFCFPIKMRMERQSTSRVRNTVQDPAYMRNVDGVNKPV
Delta-type opioid receptor (Rattus norvegicus, UniProt P33533), sequence (P33533 whole entry): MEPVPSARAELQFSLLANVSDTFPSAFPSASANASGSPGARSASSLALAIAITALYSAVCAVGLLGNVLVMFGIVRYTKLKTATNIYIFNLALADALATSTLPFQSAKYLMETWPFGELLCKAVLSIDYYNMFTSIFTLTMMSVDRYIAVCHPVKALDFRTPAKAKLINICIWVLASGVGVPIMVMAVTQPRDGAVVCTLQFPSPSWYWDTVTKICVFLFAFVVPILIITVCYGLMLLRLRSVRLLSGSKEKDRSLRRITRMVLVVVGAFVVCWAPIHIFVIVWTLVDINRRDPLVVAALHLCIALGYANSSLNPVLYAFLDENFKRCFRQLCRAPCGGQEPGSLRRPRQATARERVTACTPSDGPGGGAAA

In the case of `CN1CC[C@]23Cc4nc5ccccc5cc4C[C@H]2[C@H]1Cc1cccc(O)c13`, the Ratio Ki [1] is reported as 263, the Ki (Mu-type opioid receptor [2]) is reported as 51.8 nM and the Ki [3] is reported as 1 nM. It also gave a Ki [4] of 263 nM, an EC50 [5] of 1.77 nM and a Ratio Ki (Rattus norvegicus) of 51.8.
In the case of `Oc1ccc2c(c1)[C@]13CCN(CC4CCCC4)[C@H](C2)[C@@H]1Cc1cc2ccccc2nc1C3`, the Ki [6] is reported as 0.35 nM, the Ki (Mu-type opioid receptor [7]) is reported as 20.1 nM and the Ki [8] is reported as 3.54 nM.
`CC(C)CN1CC[C@]23Cc4nc5ccccc5cc4C[C@H]2[C@H]1Cc1cccc(O)c13` showed a Ratio Ki [1] of 423, a Ki (Mu-type opioid receptor [2]) of 323 nM and a Ki [3] of 1.22 nM. For the same compound, the Ki [4] was 516 nM, the EC50 [5] was 2.34 nM and the Ratio Ki (Rattus norvegicus) was 265.
Compound `Oc1ccc2c(c1)[C@]13CCN(CC4CC4)[C@H](C2)[C@@H]1Cc1cc2ccccc2nc1C3` has a Ratio Ki [1] of 1.9, a Ratio EC50 [9] of 10 and a Ratio Ki (Rattus norvegicus) of 4.1. For the same compound, the Ratio EC50 [10] was 10.
With `CN1CC[C@]2(c3cccc(O)c3)Cc3nc4ccccc4cc3C[C@H]2C1` the Ratio Ki [1] was 509 and the Ratio Ki (Rattus norvegicus) was 197.
`Oc1ccc2c(c1)[C@]13CCN(Cc4ccccc4)[C@H](C2)[C@@H]1Cc1cc2ccccc2nc1C3` showed a Ki [6] of 12.4 nM, a Ki (Mu-type opioid receptor [7]) of 76.9 nM and a Ki [8] of 50 nM.
Work on `Oc1ccc2c(c1)[C@]13CCN(CC4CCC4)[C@H](C2)[C@@H]1Cc1cc2ccccc2nc1C3` yielded a Ki [6] of 0.12 nM, a Ki (Mu-type opioid receptor [7]) of 6.31 nM and a Ki [8] of 1.07 nM.
With `Oc1ccc2c3c1O[C@H]1c4nc5ccccc5cc4C[C@H]4[C@@H](C2)N(CC2CC2)CC[C@]314` the Ratio Ki [1] was 34.4, the Ki (Mu-type opioid receptor [2]) was 13 nM and the Ki [3] was 0.43 nM. It also gave a Ki [4] of 14.8 nM and a Ratio Ki (Rattus norvegicus) of 30.2.
With `CC(C)CN1CC[C@]23Cc4nc5ccccc5cc4C[C@H]2[C@H]1Cc1ccc(O)cc13` the Ratio Ki [1] was 23.2, the Ratio EC50 [9] was 10 and the Ratio Ki (Rattus norvegicus) was 124. It also gave a Ratio EC50 [10] of 10.
`Oc1ccc2c(c1)[C@]13CCN(CCc4ccccc4)[C@H](C2)[C@@H]1Cc1cc2ccccc2nc1C3` showed a Ki [6] of 4.68 nM, a Ki (Mu-type opioid receptor [7]) of 12.5 nM and a Ki [8] of 17.9 nM.
`Oc1cccc2c1[C@]13CCN(CC4CC4)[C@H](C2)[C@@H]1Cc1cc2ccccc2nc1C3` gave a Ratio Ki [1] of 64.8, a Ki (Mu-type opioid receptor [2]) of 148 nM and a Ki [3] of 0.27 nM. For the same compound, the Ki [4] was 17.5 nM, the EC50 [5] was 0.19 nM and the Ratio Ki (Rattus norvegicus) was 548.
Compound `CN1CC[C@]23Cc4nc5ccccc5cc4C[C@H]2[C@H]1Cc1ccc(O)cc13` has a Ratio Ki [1] of 72.9, a Ki [6] of 0.29 nM and a Ki (Mu-type opioid receptor [7]) of 23.2 nM. For the same compound, the Ratio EC50 [9] was 10, the Ki [8] was 14.3 nM and the Ratio Ki (Rattus norvegicus) was 82.4. For the same compound, the Ratio EC50 [10] was 10.

Reference: ChEMBL document CHEMBL1926591, “Synthesis of quinolinomorphinan-4-ol derivatives as δ opioid receptor agonists” (Bioorg Med Chem, 2012)
